Test results as given in ChEMBL document CHEMBL5058577, “EUbOPEN Chemogenomics Library 2 (Multiplex)” (2022).

Tested on: HEK-293T
Assay: Multiplex assay against HEK293T
Type: toxicity, cell-based
Conditions: human
Method in brief: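 Imaging took place on a CQ1 microscope at 37°C and 5% CO2 once compound had been added to live cells stained at seeding with Hoechst33342, BioTracker Green Microtubule Cytoskeleton Dye, MitoTracker Red and Annexin V Alexa Fluor 680. CellPathfinder machine-learning gating classed cells as Hoechst high-intensity objects or normal cells, classed normal cells as having healthy, pyknosed or fragmented nuclei, and classed pyknosed cells as mitotic or apoptotic. Tubulin, mitochondrial-mass and membrane-permeability phenotypes are per cents of the healthy-nucleus cells.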

[1] = 12 h, 1 µM, compound concentration 1 uM, replicate 1
[2] = 12 h, 1 µM, compound concentration 1 uM, replicate 2
[3] = 12 h, 10 µM, compound concentration 10 uM, replicate 1
[4] = 12 h, 10 µM, compound concentration 10 uM, replicate 2
[5] = 24 h, 1 µM, compound concentration 1 uM, replicate 1
[6] = 24 h, 1 µM, compound concentration 1 uM, replicate 2
[7] = 24 h, 10 µM, compound concentration 10 uM, replicate 1
[8] = 24 h, 10 µM, compound concentration 10 uM, replicate 2
[9] = 48 h, 1 µM, compound concentration 1 uM, replicate 1
[10] = 48 h, 1 µM, compound concentration 1 uM, replicate 2
[11] = 48 h, 10 µM, compound concentration 10 uM, replicate 1
[12] = 48 h, 10 µM, compound concentration 10 uM, replicate 2

## CCc1cc2cc(NS(=O)(=O)c3ccc(C#N)cc3)ccc2n(CC)c1=O
[1]
  Population Apoptotic (%): 43%
  Population Fragmented Nuclei (%): 8%
  Population Healthy Nuclei (%): 78%
  Population Hoechst High Intensity Objects (%): 9%
  Population Membrane Permeable-Phenotype (%): 0%
  Population Mitochondria Different-Phenotype (%): 37%
  Population Mitotic Cells (%): 56%
  Population Normal (%): 90%
  Population Pyknosed Nuclei (%): 12%
  Population Tubulin-Different-Phenotype (%): 28%
  Total Cell Count: 411
[2]
  Population Apoptotic (%): 40%
  Population Fragmented Nuclei (%): 7%
  Population Hoechst High Intensity Objects (%): 7%
  Population Mitochondria Different-Phenotype (%): 64%
  Population Mitotic Cells (%): 59%
  Population Normal (%): 92%
  Population Pyknosed Nuclei (%): 14%
  Population Tubulin-Different-Phenotype (%): 29%
  Total Cell Count: 338
[3]
  Population Apoptotic (%): 38%
  Population Fragmented Nuclei (%): 7%
  Population Healthy Nuclei (%): 80%
  Population Hoechst High Intensity Objects (%): 7%
  Population Membrane Permeable-Phenotype (%): 0%
  Population Mitochondria Different-Phenotype (%): 47%
  Population Mitotic Cells (%): 61%
  Population Normal (%): 92%
  Population Pyknosed Nuclei (%): 12%
  Population Tubulin-Different-Phenotype (%): 48%
  Total Cell Count: 404
[4]
  Population Apoptotic (%): 65%
  Population Fragmented Nuclei (%): 6%
  Population Healthy Nuclei (%): 69%
  Population Hoechst High Intensity Objects (%): 16%
  Population Mitochondria Different-Phenotype (%): 71%
  Population Mitotic Cells (%): 34%
  Population Normal (%): 83%
  Population Pyknosed Nuclei (%): 23%
  Population Tubulin-Different-Phenotype (%): 41%
  Total Cell Count: 291
[5]
  Population Apoptotic (%): 29%
  Population Fragmented Nuclei (%): 8%
  Population Healthy Nuclei (%): 80%
  Population Hoechst High Intensity Objects (%): 5%
  Population Membrane Permeable-Phenotype (%): 1%
  Population Mitochondria Different-Phenotype (%): 19%
  Population Mitotic Cells (%): 70%
  Population Normal (%): 94%
  Population Pyknosed Nuclei (%): 11%
  Population Tubulin-Different-Phenotype (%): 18%
  Total Cell Count: 510
[6]
  Population Apoptotic (%): 43%
  Population Fragmented Nuclei (%): 7%
  Population Healthy Nuclei (%): 84%
  Population Membrane Permeable-Phenotype (%): 0%
  Population Mitochondria Different-Phenotype (%): 44%
  Population Mitotic Cells (%): 56%
  Population Pyknosed Nuclei (%): 7%
  Population Tubulin-Different-Phenotype (%): 22%
  Total Cell Count: 403
[7]
  Population Apoptotic (%): 33%
  Population Fragmented Nuclei (%): 9%
  Population Healthy Nuclei (%): 80%
  Population Hoechst High Intensity Objects (%): 6%
  Population Membrane Permeable-Phenotype (%): 0%
  Population Mitochondria Different-Phenotype (%): 36%
  Population Mitotic Cells (%): 66%
  Population Normal (%): 93%
  Population Pyknosed Nuclei (%): 10%
  Population Tubulin-Different-Phenotype (%): 32%
  Total Cell Count: 478
[8]
  Population Apoptotic (%): 63%
  Population Fragmented Nuclei (%): 10%
  Population Healthy Nuclei (%): 73%
  Population Hoechst High Intensity Objects (%): 17%
  Population Membrane Permeable-Phenotype (%): 1%
  Population Mitochondria Different-Phenotype (%): 58%
  Population Mitotic Cells (%): 36%
  Population Normal (%): 82%
  Population Pyknosed Nuclei (%): 16%
  Population Tubulin-Different-Phenotype (%): 29%
  Total Cell Count: 332
[9]
  Population Apoptotic (%): 30%
  Population Fragmented Nuclei (%): 11%
  Population Healthy Nuclei (%): 81%
  Population Hoechst High Intensity Objects (%): 2%
  Population Membrane Permeable-Phenotype (%): 1%
  Population Mitochondria Different-Phenotype (%): 11%
  Population Mitotic Cells (%): 69%
  Population Normal (%): 97%
  Population Pyknosed Nuclei (%): 6%
  Population Tubulin-Different-Phenotype (%): 13%
  Total Cell Count: 878
[10]
  Population Apoptotic (%): 38%
  Population Fragmented Nuclei (%): 14%
  Population Healthy Nuclei (%): 79%
  Population Hoechst High Intensity Objects (%): 4%
  Population Mitochondria Different-Phenotype (%): 23%
  Population Mitotic Cells (%): 61%
  Population Normal (%): 95%
  Population Pyknosed Nuclei (%): 5%
  Population Tubulin-Different-Phenotype (%): 12%
  Total Cell Count: 608
[11]
  Population Apoptotic (%): 26%
  Population Fragmented Nuclei (%): 14%
  Population Healthy Nuclei (%): 78%
  Population Hoechst High Intensity Objects (%): 4%
  Population Membrane Permeable-Phenotype (%): 1%
  Population Mitochondria Different-Phenotype (%): 23%
  Population Mitotic Cells (%): 73%
  Population Normal (%): 95%
  Population Pyknosed Nuclei (%): 6%
  Population Tubulin-Different-Phenotype (%): 20%
  Total Cell Count: 734
[12]
  Population Apoptotic (%): 47%
  Population Fragmented Nuclei (%): 16%
  Population Healthy Nuclei (%): 73%
  Population Hoechst High Intensity Objects (%): 10%
  Population Mitochondria Different-Phenotype (%): 40%
  Population Mitotic Cells (%): 52%
  Population Normal (%): 89%
  Population Pyknosed Nuclei (%): 9%
  Population Tubulin-Different-Phenotype (%): 23%
  Total Cell Count: 383
